Experimental data from ChEMBL document CHEMBL1833861 (J Med Chem, 2011).
Calls of active or inactive are those of the source. The rule behind the calls is not given here.

Columns and labels:
[1] = target: T1, Neuronal acetylcholine receptor; alpha4/beta2 (Homo sapiens, UniProt P17787+P43681); test: Agonist activity at human alpha4beta2 nAChR expressed in human SH-EP1 cells assessed as increase of carbamylcholine-induced 86Rb+ ion efflux by liquid scintillation counting relative to carbamylcholine; type: functional, cell-based
T1 sequence (P17787 whole entry): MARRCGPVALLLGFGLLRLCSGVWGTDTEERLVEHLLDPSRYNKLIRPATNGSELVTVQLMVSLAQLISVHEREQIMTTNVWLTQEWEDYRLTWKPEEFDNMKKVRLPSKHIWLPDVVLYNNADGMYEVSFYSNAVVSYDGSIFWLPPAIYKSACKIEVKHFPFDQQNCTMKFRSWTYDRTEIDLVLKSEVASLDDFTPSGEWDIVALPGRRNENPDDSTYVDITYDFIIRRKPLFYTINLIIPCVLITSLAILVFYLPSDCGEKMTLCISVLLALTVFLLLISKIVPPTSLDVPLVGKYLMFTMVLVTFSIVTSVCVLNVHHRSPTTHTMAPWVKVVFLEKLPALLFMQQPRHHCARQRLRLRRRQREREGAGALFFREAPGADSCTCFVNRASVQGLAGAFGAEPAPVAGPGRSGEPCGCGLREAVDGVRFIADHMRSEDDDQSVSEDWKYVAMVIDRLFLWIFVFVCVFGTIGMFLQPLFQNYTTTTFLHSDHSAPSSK
T1 sequence (P43681 whole entry): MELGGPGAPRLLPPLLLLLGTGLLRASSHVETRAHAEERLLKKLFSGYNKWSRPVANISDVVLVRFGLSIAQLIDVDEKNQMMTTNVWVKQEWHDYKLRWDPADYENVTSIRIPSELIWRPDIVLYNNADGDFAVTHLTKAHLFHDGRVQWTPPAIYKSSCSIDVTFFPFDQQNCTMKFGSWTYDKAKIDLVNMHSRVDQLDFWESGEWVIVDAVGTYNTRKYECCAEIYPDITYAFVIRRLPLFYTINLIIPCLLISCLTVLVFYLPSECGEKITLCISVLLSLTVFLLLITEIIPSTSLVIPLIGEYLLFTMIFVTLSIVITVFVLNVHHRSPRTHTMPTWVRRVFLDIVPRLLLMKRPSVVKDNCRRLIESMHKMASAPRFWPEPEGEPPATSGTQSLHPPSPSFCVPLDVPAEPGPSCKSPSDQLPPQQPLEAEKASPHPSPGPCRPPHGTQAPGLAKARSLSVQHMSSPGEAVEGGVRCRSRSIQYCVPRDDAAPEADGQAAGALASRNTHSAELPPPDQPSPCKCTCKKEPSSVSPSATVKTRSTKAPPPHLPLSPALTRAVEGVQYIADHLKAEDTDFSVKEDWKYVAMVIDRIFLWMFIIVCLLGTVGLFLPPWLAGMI

[2] = target: T1, Neuronal acetylcholine receptor; alpha4/beta2; test: Agonist activity at human alpha4beta2 nAChR expressed in human SH-EP1 cells assessed as increase of carbamylcholine-induced 86Rb+ ion efflux by liquid scintillation counting; type: functional, cell-based
[3] = Binding affinity to sigma2 receptor at 10 uM by radioligand displacement assay
[4] = target: Sigma non-opioid intracellular receptor 1 (Homo sapiens) (UniProt Q99720); test: Binding affinity to sigma1 receptor at 10 uM by radioligand displacement assay
[5] = target: Sodium-dependent serotonin transporter (Homo sapiens) (UniProt P31645); test: Binding affinity to SERT at 10 uM by radioligand displacement assay
[6] = target: Sodium-dependent noradrenaline transporter (Homo sapiens) (UniProt P23975); test: Binding affinity to NET at 10 uM by radioligand displacement assay
[7] = target: T2, Kappa-type opioid receptor (Homo sapiens, UniProt P41145); test: Binding affinity to kappa opioid receptor at 10 uM by radioligand displacement assay
T2 sequence (P41145 whole entry): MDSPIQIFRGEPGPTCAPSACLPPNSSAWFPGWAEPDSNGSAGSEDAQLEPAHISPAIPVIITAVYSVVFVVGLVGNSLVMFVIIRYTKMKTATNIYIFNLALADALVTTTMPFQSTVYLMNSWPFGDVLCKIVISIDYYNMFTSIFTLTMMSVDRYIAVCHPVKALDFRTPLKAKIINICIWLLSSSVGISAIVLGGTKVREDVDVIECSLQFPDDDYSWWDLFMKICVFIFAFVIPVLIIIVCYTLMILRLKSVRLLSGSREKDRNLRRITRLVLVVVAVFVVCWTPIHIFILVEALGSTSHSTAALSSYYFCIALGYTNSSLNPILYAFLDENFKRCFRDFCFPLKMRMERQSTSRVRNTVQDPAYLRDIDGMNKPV

[8] = target: Delta-type opioid receptor (Homo sapiens) (UniProt P41143); test: Binding affinity to delta opioid receptor at 10 uM by radioligand displacement assay
[9] = target: Muscarinic acetylcholine receptor M4 (Homo sapiens) (UniProt P08173); test: Binding affinity to muscarinic M4 receptor at 10 uM by radioligand displacement assay
[10] = target: Muscarinic acetylcholine receptor M3 (Homo sapiens) (UniProt P20309); test: Binding affinity to muscarinic M3 receptor at 10 uM by radioligand displacement assay
[11] = target: Muscarinic acetylcholine receptor M2 (Homo sapiens) (UniProt P08172); test: Binding affinity to muscarinic M2 receptor at 10 uM by radioligand displacement assay
[12] = target: Muscarinic acetylcholine receptor M1 (Homo sapiens) (UniProt P11229); test: Binding affinity to muscarinic M1 receptor at 10 uM by radioligand displacement assay
[13] = target: Histamine H4 receptor (Homo sapiens) (UniProt Q9H3N8); test: Binding affinity to histamine H4 receptor at 10 uM by radioligand displacement assay
[14] = target: Histamine H3 receptor (Homo sapiens) (UniProt Q9Y5N1); test: Binding affinity to histamine H3 receptor at 10 uM by radioligand displacement assay
[15] = target: Histamine H2 receptor (Homo sapiens) (UniProt P25021); test: Binding affinity to histamine H2 receptor at 10 uM by radioligand displacement assay
Sequence of Histamine H2 receptor (Homo sapiens) (P25021 whole entry): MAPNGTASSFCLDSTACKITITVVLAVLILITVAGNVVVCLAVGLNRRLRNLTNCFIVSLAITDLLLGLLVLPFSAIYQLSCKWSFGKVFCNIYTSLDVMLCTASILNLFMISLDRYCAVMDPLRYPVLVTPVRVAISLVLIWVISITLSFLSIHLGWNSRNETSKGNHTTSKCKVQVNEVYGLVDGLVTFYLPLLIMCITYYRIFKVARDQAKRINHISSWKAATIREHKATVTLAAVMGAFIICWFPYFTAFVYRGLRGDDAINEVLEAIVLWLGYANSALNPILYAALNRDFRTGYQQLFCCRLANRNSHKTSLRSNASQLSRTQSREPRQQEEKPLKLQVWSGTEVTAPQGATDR

[16] = target: Beta-2 adrenergic receptor (Homo sapiens) (UniProt P07550); test: Binding affinity to beta2 adrenergic receptor at 10 uM by radioligand displacement assay
[17] = target: Beta-1 adrenergic receptor (Homo sapiens) (UniProt P08588); test: Binding affinity to beta1 adrenergic receptor at 10 uM by radioligand displacement assay
[18] = target: Alpha-2C adrenergic receptor (Homo sapiens) (UniProt P18825); test: Binding affinity to Alpha-2C adrenergic receptor at 10 uM by radioligand displacement assay
[19] = target: Alpha-2B adrenergic receptor (Homo sapiens) (UniProt P18089); test: Binding affinity to alpha2B adrenergic receptor at 10 uM by radioligand displacement assay
[20] = target: Alpha-2A adrenergic receptor (Homo sapiens) (UniProt P08913); test: Binding affinity to alpha2A adrenergic receptor at 10 uM by radioligand displacement assay
[21] = target: Alpha-1D adrenergic receptor (Homo sapiens) (UniProt P25100); test: Binding affinity to Alpha-1D adrenergic receptor at 10 uM by radioligand displacement assay
[22] = target: Alpha-1B adrenergic receptor (Homo sapiens) (UniProt P35368); test: Binding affinity to Alpha-1B adrenergic receptor at 10 uM by radioligand displacement assay
[23] = target: Alpha-1A adrenergic receptor (Homo sapiens) (UniProt P35348); test: Binding affinity to alpha1A adrenergic receptor at 10 uM by radioligand displacement assay
[24] = Binding affinity to rat benzodiazepine receptor at 10 uM by radioligand displacement assay
[25] = target: D(1B) dopamine receptor (Homo sapiens) (UniProt P21918); test: Binding affinity to dopamine D5 receptor at 10 uM by radioligand displacement assay
[26] = target: D(4) dopamine receptor (Homo sapiens) (UniProt P21917); test: Binding affinity to dopamine D4 receptor at 10 uM by radioligand displacement assay
[27] = target: D(3) dopamine receptor (Homo sapiens) (UniProt P35462); test: Binding affinity to dopamine D3 receptor at 10 uM by radioligand displacement assay
[28] = target: D(2) dopamine receptor (Homo sapiens) (UniProt P14416); test: Binding affinity to dopamine D2 receptor at 10 uM by radioligand displacement assay
[29] = target: D(1A) dopamine receptor (Homo sapiens) (UniProt P21728); test: Binding affinity to dopamine D1 receptor at 10 uM by radioligand displacement assay
[30] = Binding affinity to GABAA receptor at 10 uM by radioligand displacement assay
[31] = target: 5-hydroxytryptamine receptor 7 (Homo sapiens) (UniProt P34969); test: Binding affinity to 5HT7 receptor at 10 uM by radioligand displacement assay
[32] = target: 5-hydroxytryptamine receptor 6 (Homo sapiens) (UniProt P50406); test: Binding affinity to 5HT6 receptor at 10 uM by radioligand displacement assay
[33] = Binding affinity to 5HT3 receptor at 10 uM by radioligand displacement assay
[34] = target: 5-hydroxytryptamine receptor 2C (Homo sapiens) (UniProt P28335); test: Binding affinity to 5HT2C receptor at 10 uM by radioligand displacement assay
[35] = target: 5-hydroxytryptamine receptor 2B (Homo sapiens) (UniProt P41595); test: Binding affinity to 5HT2B receptor at 10 uM by radioligand displacement assay
[36] = target: 5-hydroxytryptamine receptor 2A (Homo sapiens) (UniProt P28223); test: Binding affinity to 5HT2A receptor at 10 uM by radioligand displacement assay
[37] = target: 5-hydroxytryptamine receptor 1E (Homo sapiens) (UniProt P28566); test: Binding affinity to 5HT1E receptor at 10 uM by radioligand displacement assay
[38] = target: 5-hydroxytryptamine receptor 1B (Homo sapiens) (UniProt P28222); test: Binding affinity to 5HT1B receptor at 10 uM by radioligand displacement assay
[39] = target: 5-hydroxytryptamine receptor 1D (Homo sapiens) (UniProt P28221); test: Binding affinity to 5HT1D receptor at 10 uM by radioligand displacement assay
[40] = target: 5-hydroxytryptamine receptor 1A (Homo sapiens) (UniProt P08908); test: Binding affinity to 5HT1A receptor at 10 uM by radioligand displacement assay
Rattus norvegicus = species: Rattus norvegicus; test: Selectivity ratio of Ki for rat alpha4beta2 nAChR over Ki for rat alpha3beta4 nAChR
[41] = target: T2, Kappa-type opioid receptor; test: Binding affinity to kappa opioid receptor by radioligand displacement assay
[42] = target: Neuronal acetylcholine receptor; alpha4/beta4 (Rattus norvegicus, UniProt P09483+P12392); test: Displacement of [3H]epibatidine from rat alpha4beta4 nAChR receptor; type: protein-complex assay
[43] = target: T3, Neuronal acetylcholine receptor; alpha4/beta2 (Rattus norvegicus, UniProt P09483+P12390); test: Displacement of [3H]epibatidine from rat alpha4beta2 nAChR receptor; type: protein-complex assay
T3 sequence (P09483 whole entry): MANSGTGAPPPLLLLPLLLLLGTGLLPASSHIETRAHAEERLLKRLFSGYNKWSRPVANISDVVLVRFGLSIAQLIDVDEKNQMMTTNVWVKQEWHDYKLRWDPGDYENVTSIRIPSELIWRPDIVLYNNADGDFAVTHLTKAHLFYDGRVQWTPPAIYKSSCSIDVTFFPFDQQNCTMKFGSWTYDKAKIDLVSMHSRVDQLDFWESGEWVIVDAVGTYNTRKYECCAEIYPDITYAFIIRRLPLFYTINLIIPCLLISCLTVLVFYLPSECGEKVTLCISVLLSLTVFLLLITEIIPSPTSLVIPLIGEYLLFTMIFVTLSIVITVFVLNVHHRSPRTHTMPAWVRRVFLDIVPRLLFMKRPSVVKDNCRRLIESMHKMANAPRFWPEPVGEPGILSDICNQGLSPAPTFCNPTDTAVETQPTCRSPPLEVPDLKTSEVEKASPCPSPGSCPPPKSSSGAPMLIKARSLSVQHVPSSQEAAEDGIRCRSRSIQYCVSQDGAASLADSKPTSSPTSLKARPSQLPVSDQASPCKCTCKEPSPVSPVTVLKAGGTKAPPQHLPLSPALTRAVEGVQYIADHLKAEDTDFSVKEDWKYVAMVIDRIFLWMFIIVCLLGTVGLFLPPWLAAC
T3 sequence (P12390 whole entry): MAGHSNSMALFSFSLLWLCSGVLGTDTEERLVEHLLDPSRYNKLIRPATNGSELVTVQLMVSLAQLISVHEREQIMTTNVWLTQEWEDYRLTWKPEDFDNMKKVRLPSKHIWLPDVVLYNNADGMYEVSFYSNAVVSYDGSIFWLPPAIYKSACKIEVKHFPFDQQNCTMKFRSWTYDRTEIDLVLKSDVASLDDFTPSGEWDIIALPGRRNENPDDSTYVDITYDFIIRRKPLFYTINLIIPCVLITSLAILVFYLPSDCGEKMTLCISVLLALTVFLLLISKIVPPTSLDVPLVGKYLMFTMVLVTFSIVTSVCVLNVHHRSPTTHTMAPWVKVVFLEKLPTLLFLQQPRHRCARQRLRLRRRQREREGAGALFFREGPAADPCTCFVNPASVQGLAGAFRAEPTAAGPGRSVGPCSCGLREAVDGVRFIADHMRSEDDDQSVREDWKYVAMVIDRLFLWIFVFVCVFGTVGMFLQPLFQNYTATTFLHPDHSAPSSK

[44] = target: Neuronal acetylcholine receptor; alpha3/beta4 (Rattus norvegicus, UniProt P04757+P12392); test: Displacement of [3H]epibatidine from rat alpha3beta4 nAChR receptor; type: protein-complex assay
Sequence of Neuronal acetylcholine receptor; alpha3/beta4 (P04757 whole entry): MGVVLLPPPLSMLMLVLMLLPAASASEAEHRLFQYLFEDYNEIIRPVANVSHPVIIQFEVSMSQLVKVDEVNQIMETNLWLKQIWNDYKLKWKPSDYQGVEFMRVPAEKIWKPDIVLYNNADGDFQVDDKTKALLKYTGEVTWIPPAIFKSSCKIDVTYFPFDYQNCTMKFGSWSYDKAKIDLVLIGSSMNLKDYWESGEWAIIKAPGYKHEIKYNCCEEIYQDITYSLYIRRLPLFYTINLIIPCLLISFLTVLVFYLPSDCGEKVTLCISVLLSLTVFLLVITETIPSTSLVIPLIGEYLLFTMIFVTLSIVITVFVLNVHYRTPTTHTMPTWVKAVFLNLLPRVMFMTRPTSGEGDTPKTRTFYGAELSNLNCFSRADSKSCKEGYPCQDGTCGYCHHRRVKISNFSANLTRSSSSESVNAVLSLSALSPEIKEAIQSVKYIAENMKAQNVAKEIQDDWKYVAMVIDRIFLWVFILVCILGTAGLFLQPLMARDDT
Sequence of Neuronal acetylcholine receptor; alpha3/beta4 (P12392 whole entry): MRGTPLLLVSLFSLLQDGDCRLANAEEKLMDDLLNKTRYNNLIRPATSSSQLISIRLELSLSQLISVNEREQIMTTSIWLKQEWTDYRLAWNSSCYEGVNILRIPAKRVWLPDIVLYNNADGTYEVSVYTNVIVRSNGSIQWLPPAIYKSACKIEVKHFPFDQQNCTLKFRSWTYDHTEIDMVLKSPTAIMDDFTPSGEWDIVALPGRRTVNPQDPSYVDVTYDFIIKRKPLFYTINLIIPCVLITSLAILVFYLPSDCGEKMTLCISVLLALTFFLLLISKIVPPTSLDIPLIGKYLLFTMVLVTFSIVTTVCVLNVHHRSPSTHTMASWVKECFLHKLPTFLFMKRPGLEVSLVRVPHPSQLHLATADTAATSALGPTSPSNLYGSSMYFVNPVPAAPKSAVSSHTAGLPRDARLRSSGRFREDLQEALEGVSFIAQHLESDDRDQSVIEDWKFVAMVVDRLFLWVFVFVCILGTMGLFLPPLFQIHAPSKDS

[45] = target: Neuronal acetylcholine receptor; alpha2/beta4 (Rattus norvegicus, UniProt P12389+P12392); test: Displacement of [3H]epibatidine from rat alpha2beta4 receptor; type: protein-complex assay
[46] = target: Neuronal acetylcholine receptor; alpha3/beta2 (Rattus norvegicus, UniProt P04757+P12390); test: Displacement of [3H]epibatidine from rat alpha3beta2 receptor; type: protein-complex assay
Sequence of Neuronal acetylcholine receptor; alpha3/beta2 (P04757 whole entry): as the sequence (P04757 whole entry) above
Sequence of Neuronal acetylcholine receptor; alpha3/beta2 (P12390 whole entry): as the sequence (P12390 whole entry) above

[47] = target: Neuronal acetylcholine receptor; alpha2/beta2 (Rattus norvegicus, UniProt P12389+P12390); test: Displacement of [3H]epibatidine from rat alpha2beta2 receptor; type: protein-complex assay
[48] = target: T1, Neuronal acetylcholine receptor; alpha4/beta2; test: Antagonist activity at human alpha4beta2 nAChR expressed in SH-EP1 cells assessed as inhibition of carbamylcholine-induced 86Rb+ ion efflux by liquid scintillation counting; type: functional, cell-based
[49] = target: T1, Neuronal acetylcholine receptor; alpha4/beta2; test: Antagonist activity at human alpha4beta2 nAChR expressed in SH-EP1 cells assessed as inhibition of carbamylcholine-induced 86Rb+ ion efflux by liquid scintillation counting relative to mecamylamine; type: functional, cell-based
Mus musculus [50] = test: Antidepressant activity in BALB/cJ mouse assessed as decrease in immobility time at 1 mg/kg, ip after 30 mins by forced swim test; type: functional, organism-based; set-up: dose 1 mg/kg
Outline: (§1)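 Male BALB/cJ mice, 8–10 weeks old; compound in injectable water given ip at 10 mL/kg. Sertraline (10 or 20 mg/kg) served as positive control. 30 min post-dose, each mouse placed in a glass cylinder with 12 cm of 23 ± 1 °C water; immobility (floating) timed over a 6 min trial. n = 10/group; ANOVA with post hoc test.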

Mus musculus [51] = test: Antidepressant activity in BALB/cJ mouse assessed as decrease in immobility time at 3 mg/kg, ip after 30 mins by forced swim test; type: functional, organism-based; set-up: dose 3 mg/kg; outline: as §1
[52] = target: Mu-type opioid receptor (Homo sapiens) (UniProt P35372); test: Binding affinity to MOR at 10 uM by radioligand displacement assay
[53] = target: T3, Neuronal acetylcholine receptor; alpha4/beta2; test: Displacement of [3H]epibatidine from rat alpha4beta2 receptor expressed in HEK cells; type: cell-based, HEK293
Outline: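 Competition binding of [3H]epibatidine to membrane fractions from HEK cells stably transfected with rat α4 and β2 subunits; Ki values for blockade of specific binding.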

Mus musculus [54] = test: Antidepressant activity in BALB/cJ mouse assessed as decrease in immobility time at 10 mg/kg, po after 30 mins by forced swim test; type: functional, organism-based; set-up: dose 10 mg/kg
Outline: (§2)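 Male BALB/cJ mice, 8–10 weeks old, dosed by oral gavage with compound in injectable water (10 mL/kg). Sertraline served as positive control. Forced swim begins 30 min after dosing, in a cylinder with 12 cm of 23 ± 1 °C water; total immobility recorded over 6 min. ANOVA followed by Newman-Keuls post hoc test.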

Mus musculus [55] = test: Antidepressant activity in BALB/cJ mouse assessed as decrease in immobility time at 1 mg/kg, po after 30 mins by forced swim test; type: functional, organism-based; set-up: dose 1 mg/kg; outline: as §2
Mus musculus [56] = test: Antidepressant activity in BALB/cJ mouse assessed as decrease in immobility time at 3 mg/kg, po after 30 mins by forced swim test; type: functional, organism-based; set-up: dose 3 mg/kg; outline: as §2
Liver microsomes = test: Metabolic stability in human liver microsomes at 1 uM; type: ADME, Microsome
Liver = test: Metabolic stability in mouse liver microsomes at 1 uM; type: ADME, Microsome
Plasma = test: Plasma protein binding in CD1 mouse at 10 uM; type: ADME, cell-free
[57] = Inhibition of cytochrome P450; type: ADME
Outline: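 Inhibitory potential tested against nine different CYP450 enzymes.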

Mus musculus [58] = test: Antidepressant activity in BALB/cJ mouse assessed as decrease in immobility time at 30 mg/kg, ip after 30 mins by forced swim test; type: functional, organism-based; set-up: dose 30 mg/kg; outline: as §1

## Cl.OCCCc1cc(-c2cncc(OC[C@@H]3CCN3)c2)on1
[1]
  Efficacy: 13%
[2]
  EC50: 36 nM
[3]
  inhibition: -4.3%
[4]
  inhibition: 25.9%
[5]
  inhibition: -0.6%
[6]
  inhibition: 14.2%
[7]
  inhibition: 20%
[8]
  inhibition: 6.4%
[9]
  inhibition: 2%
[10]
  inhibition: -6.8%
[11]
  inhibition: 11.4%
[12]
  inhibition: 2%
[13]
  inhibition: -4.4%
[14]
  inhibition: 6.2%
[15]
  inhibition: 42.6%
[16]
  inhibition: -1%
[17]
  inhibition: -3.2%
[18]
  inhibition: 22%
[19]
  inhibition: 10.8%
[20]
  inhibition: -0.5%
[21]
  inhibition: 2.9%
[22]
  inhibition: -0.4%
[23]
  inhibition: -9.5%
[24]
  inhibition: 21.7%
[25]
  inhibition: -1.8%
[26]
  inhibition: 19.8%
[27]
  inhibition: 15.3%
[28]
  inhibition: 19.8%
[29]
  inhibition: -3.3%
[30]
  inhibition: 26.9%
[31]
  inhibition: 16.2%
[32]
  inhibition: 22.3%
[33]
  inhibition: 18.8%
[34]
  inhibition: 14.6%
[35]
  inhibition: 17.7%
[36]
  inhibition: 22.2%
[37]
  inhibition: 4.1%
[38]
  inhibition: -9.9%
[39]
  inhibition: 7.1%
[40]
  inhibition: 0.3%
Rattus norvegicus
  Ratio Ki: 15000
[41]
  Ki: > 10 µM
[42]
  Ki: 182 nM
[43]
  Ki: 0.67 nM
[44]
  Ki: > 10 µM
[45]
  Ki: 1410 nM
[46]
  Ki: 16 nM
[47]
  Ki: 0.9 nM
[48]
  IC50: 61 nM
[49]
  Efficacy: 68%
Mus musculus [50]
  Activity: inactive
Mus musculus [51]
  Activity: Active
[52]
  inhibition: 14.2%
[53]
  Ki: 0.67 nM
Mus musculus [54]
  Activity: Active
Mus musculus [55]
  Activity: inactive
Mus musculus [56]
  Activity: inactive
Liver microsomes
  Stability: Stable
Liver
  Stability: Stable
Plasma
  PPB: 26%
[57]
  inhibition (INH): Not Active

## OCc1cc(-c2cncc(OC[C@@H]3CCN3)c2)on1
[1]
  Efficacy: 13%
[2]
  EC50: 25 nM
Rattus norvegicus
  Ratio Ki: 20000
[42]
  Ki: 81 nM
[43]
  Ki: 0.31 nM
[44]
  Ki: 6.66 µM
[45]
  Ki: 310 nM
[46]
  Ki: 2.9 nM
[47]
  Ki: 0.32 nM
[48]
  IC50: 16 nM
[49]
  Efficacy: 66%
Mus musculus [58]
  Activity: Active
[53]
  Ki: 0.31 nM
